# Several values for one entry are separate records, joined by “and”; a condition that tells them apart may be missing. Equal entries are not always repeated. Where two headings read alike, the source gives them in different places.
# T1: EH domain of EHD1 (mouse), residues V437 to E534 (mouse, UniProt Q9WVK4 437-534)
# T1 sequence (looked up): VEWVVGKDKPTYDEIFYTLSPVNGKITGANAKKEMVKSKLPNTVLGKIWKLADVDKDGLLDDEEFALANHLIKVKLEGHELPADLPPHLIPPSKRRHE
# T2: EH domain of Reps1
# T2 chain: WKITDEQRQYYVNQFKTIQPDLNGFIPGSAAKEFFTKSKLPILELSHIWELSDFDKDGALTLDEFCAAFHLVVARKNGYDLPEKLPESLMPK
# Tests used:
# [1] = target: EH domain of EHD1 (mouse), residues V437 to E534 (mouse) (UniProt Q9WVK4)
# [2] = target: Rsn5-NPF1 peptide (first NPF motif of Rabenosyn-5) (UniProt Q9H1K0); test: ITC; conditions: pH 7.0; 20 C; 0 mM KCl added; 1 mM CaCl2; 25 mM MOPS pH 7.0
# Rsn5-NPF1 peptide (first NPF motif of Rabenosyn-5), sequence (Q9H1K0 whole entry, looked up, the tested form may be a part): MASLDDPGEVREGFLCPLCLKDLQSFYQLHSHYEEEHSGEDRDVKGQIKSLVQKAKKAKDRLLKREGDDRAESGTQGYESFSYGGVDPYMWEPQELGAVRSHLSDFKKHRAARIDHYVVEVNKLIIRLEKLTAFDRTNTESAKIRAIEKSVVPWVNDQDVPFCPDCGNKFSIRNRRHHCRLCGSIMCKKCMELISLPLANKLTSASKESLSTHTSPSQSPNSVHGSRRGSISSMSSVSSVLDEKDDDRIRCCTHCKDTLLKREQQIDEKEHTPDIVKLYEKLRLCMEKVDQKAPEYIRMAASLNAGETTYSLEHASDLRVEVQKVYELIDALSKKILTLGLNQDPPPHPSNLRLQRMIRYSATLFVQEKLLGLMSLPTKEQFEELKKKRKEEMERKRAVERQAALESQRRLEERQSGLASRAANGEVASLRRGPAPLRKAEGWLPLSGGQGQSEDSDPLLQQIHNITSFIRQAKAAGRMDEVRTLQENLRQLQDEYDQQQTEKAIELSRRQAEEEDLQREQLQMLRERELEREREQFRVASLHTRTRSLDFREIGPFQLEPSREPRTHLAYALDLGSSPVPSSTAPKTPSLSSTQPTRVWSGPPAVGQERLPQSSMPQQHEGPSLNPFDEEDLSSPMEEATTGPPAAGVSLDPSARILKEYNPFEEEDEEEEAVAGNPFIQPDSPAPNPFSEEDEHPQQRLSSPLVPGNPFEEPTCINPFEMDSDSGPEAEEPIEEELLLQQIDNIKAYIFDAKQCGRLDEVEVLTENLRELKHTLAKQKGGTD
# [3] = target: Rsn5-NPF1 peptide (first NPF motif of Rabenosyn-5) (UniProt Q9H1K0); test: ITC; conditions: pH 7.0; 20 C; 0 mM KCl added; 1 mM CaCl2; 25 mM MOPS pH 7.0; remark: listed apart in the source
# EH domain of EHD1 = test: ITC of NPF peptides binding to EHD1 EH; set-up: species or system mouse; conditions: ITC, 25 mM MOPS pH 7.0, 1 mM CaCl2
# How it was run: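 Mouse EHD1 EH domain (V437–E534) expressed as a GST fusion, purified on glutathione resin and thrombin-cleaved on beads. Protein and peptides were dialysed at 4°C against 25 mM MOPS pH 7.0, 1 mM CaCl2, with KCl varied where applicable. ITC was run at 20°C unless stated (5–25°C), with 50–200 μM protein in the cell and peptide titrant 10-fold higher. Single-site fit gave Ka, n and ΔH; ΔG = −RTlnKa, and TΔS came from ΔG = ΔH − TΔS.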
# [4] = target: T1, EH domain of EHD1 (mouse), residues …; test: ITC
# [5] = target: T1, EH domain of EHD1 (mouse), residues …; test: ITC; remark: listed apart in the source
# [6] = target: T1, EH domain of EHD1 (mouse), residues …; test: ITC; remark: listed apart in the source
# EH domain of Reps1 = target: T2, EH domain of Reps1; test: ITC
# [7] = target: T1, EH domain of EHD1 (mouse), residues …; test: ITC; remark: listed apart in the source
# [8] = target: T1, EH domain of EHD1 (mouse), residues …; test: ITC; remark: listed apart in the source
# [9] = target: T1, EH domain of EHD1 (mouse), residues …; test: ITC; remark: listed apart in the source
# [10] = target: T1, EH domain of EHD1 (mouse), residues …; test: ITC; remark: listed apart in the source
# [11] = target: T1, EH domain of EHD1 (mouse), residues …; test: ITC; remark: listed apart in the source
# [12] = target: T1, EH domain of EHD1 (mouse), residues …; test: ITC; remark: listed apart in the source
# [13] = target: T1, EH domain of EHD1 (mouse), residues …; test: ITC; remark: listed apart in the source
# [14] = target: T1, EH domain of EHD1 (mouse), residues …; test: ITC; remark: listed apart in the source
# [15] = target: T1, EH domain of EHD1 (mouse), residues …; test: ITC; remark: listed apart in the source
# [16] = target: T1, EH domain of EHD1 (mouse), residues …; test: ITC; remark: listed apart in the source
molecule,measurement,setting,value
Rabenosyn-5 peptide containing two NPF motifs,stoichiometry N,[1],2
"EHD1 EH domain (EH domain-containing protein 1, C-terminal EH domain)",ΔH,[2],-47.3 kJ/mol
same,ΔH,[3],-47.4 kJ/mol
Ac-YESTNPFTAK-NH2 [Rfp2-NPF2],Ka,EH domain of EHD1; 5.0 °C,17800 M⁻¹
same,TΔS,EH domain of EHD1; 5.0 °C,-16.18 kJ/mol
same,ΔH,EH domain of EHD1; 5.0 °C,-38.82 kJ/mol
same,ΔS,EH domain of EHD1; 5.0 °C,−13.9 cal mol^−1 K^−1
same,Ka,EH domain of EHD1; 10.0 °C,12800 M⁻¹
same,TΔS,EH domain of EHD1; 10.0 °C,-19.79 kJ/mol
same,ΔG,EH domain of EHD1; 10.0 °C,-22.24 kJ/mol
same,ΔH,EH domain of EHD1; 10.0 °C,-42.007 kJ/mol
same,ΔS,EH domain of EHD1; 10.0 °C,−16.7 cal mol^−1 K^−1
same,Ka,EH domain of EHD1; 15.0 °C,9390 M⁻¹
same,TΔS,EH domain of EHD1; 15.0 °C,-23.27 kJ/mol
same,ΔG,EH domain of EHD1; 15.0 °C,-21.89 kJ/mol
same,ΔH,EH domain of EHD1; 15.0 °C,-45.145 kJ/mol
same,ΔS,EH domain of EHD1; 15.0 °C,−19.3 cal mol^−1 K^−1
same,TΔS,EH domain of EHD1; 20.0 °C,-28.46 kJ/mol
same,ΔG,EH domain of EHD1; 20.0 °C,-21.43 kJ/mol
same,ΔH,EH domain of EHD1; 20.0 °C,-49.873 kJ/mol
same,ΔS,EH domain of EHD1; 20.0 °C,−23.2 cal mol^−1 K^−1
same,Ka,"EH domain of EHD1; 20 °C, KCl 75.0 mM",6460 M⁻¹
same,TΔS,"EH domain of EHD1; 20 °C, KCl 75.0 mM",-28.22 kJ/mol
same,ΔG,"EH domain of EHD1; 20 °C, KCl 75.0 mM",-21.36 kJ/mol
same,ΔH,"EH domain of EHD1; 20 °C, KCl 75.0 mM",-49.539 kJ/mol
same,ΔS,"EH domain of EHD1; 20 °C, KCl 75.0 mM",−23.0 cal mol^−1 K^−1
same,Ka,"EH domain of EHD1; 20 °C, KCl 150.0 mM",6910 M⁻¹
same,TΔS,"EH domain of EHD1; 20 °C, KCl 150.0 mM",-28.46 kJ/mol
same,ΔG,"EH domain of EHD1; 20 °C, KCl 150.0 mM",-21.53 kJ/mol
same,ΔH,"EH domain of EHD1; 20 °C, KCl 150.0 mM",-50.041 kJ/mol
same,ΔS,"EH domain of EHD1; 20 °C, KCl 150.0 mM",−23.2 cal mol^−1 K^−1
same,Ka,"EH domain of EHD1; 20 °C, KCl 300.0 mM",7490 M⁻¹
same,TΔS,"EH domain of EHD1; 20 °C, KCl 300.0 mM",-27.48 kJ/mol
same,ΔG,"EH domain of EHD1; 20 °C, KCl 300.0 mM",-21.72 kJ/mol
same,ΔH,"EH domain of EHD1; 20 °C, KCl 300.0 mM",-49.246 kJ/mol
same,ΔS,"EH domain of EHD1; 20 °C, KCl 300.0 mM",−22.4 cal mol^−1 K^−1
same,Ka,"EH domain of EHD1; 20 °C, KCl 450.0 mM",7810 M⁻¹
same,TΔS,"EH domain of EHD1; 20 °C, KCl 450.0 mM",-25.39 kJ/mol
same,ΔG,"EH domain of EHD1; 20 °C, KCl 450.0 mM",-21.83 kJ/mol
same,ΔH,"EH domain of EHD1; 20 °C, KCl 450.0 mM",-47.237 kJ/mol
same,ΔS,"EH domain of EHD1; 20 °C, KCl 450.0 mM",−20.7 cal mol^−1 K^−1
same,Ka,EH domain of EHD1; 25.0 °C,4700 M⁻¹
same,TΔS,EH domain of EHD1; 25.0 °C,-34.81 kJ/mol
same,ΔG,EH domain of EHD1; 25.0 °C,-20.94 kJ/mol
same,ΔH,EH domain of EHD1; 25.0 °C,-55.731 kJ/mol
same,ΔS,EH domain of EHD1; 25.0 °C,−27.9 cal mol^−1 K^−1
"Ac-GPSLNPFDEED-NH2 [Rsn5-NPF1, peptide of NPF1 of Rabenosyn-5 (Ac-GPSLNPFDEED-NH2)]",Ka,[4],1.71e+06 M⁻¹
same,dH,[4],-40.5 kJ/mol
same,stoichiometry N,[4],0.98
same,Ka,[5],1.1e+06 M⁻¹
same,dH,[5],-43.7 kJ/mol
same,stoichiometry N,[5],0.99
same,Ka,[6],168000 M⁻¹
same,dH,[6],-43.6 kJ/mol
same,stoichiometry N,[6],0.97
same,Ka,EH domain of Reps1,2000 M⁻¹
same,Ka,[7],17800 M⁻¹
same,dH,[7],-43.6 kJ/mol
same,stoichiometry N,[7],1.04
same,Ka,[8],814000 M⁻¹ and 861000 M⁻¹
same,dH,[8],-47.4 kJ/mol and -47.3 kJ/mol
same,stoichiometry N,[8],0.98 and 1.02
same,Ka,[9],115000 M⁻¹
same,dH,[9],-43.3 kJ/mol
same,stoichiometry N,[9],0.95
same,Ka,[10],606000 M⁻¹
same,dH,[10],-50 kJ/mol
same,stoichiometry N,[10],0.98
same,Ka,[11],302000 M⁻¹
same,dH,[11],-43.6 kJ/mol
same,stoichiometry N,[11],0.97
same,Ka,[12],2.03e+06 M⁻¹
same,dH,[12],-37.6 kJ/mol
same,stoichiometry N,[12],0.98
same,Ka,[13],65000 M⁻¹
same,dH,[13],-43.9 kJ/mol
same,stoichiometry N,[13],1.05
same,Ka,[14],53000 M⁻¹
same,dH,[14],-43.9 kJ/mol
same,stoichiometry N,[14],1.09
same,Ka,[15],24800 M⁻¹
same,dH,[15],-42.9 kJ/mol
same,stoichiometry N,[15],1.04
same,Ka,[16],86500 M⁻¹
same,dH,[16],-45.5 kJ/mol
same,stoichiometry N,[16],0.99
"Ac-YESTNPFTAK-NH2 [Rfp2-NPF2, peptide of NPF2 of Rab11-Fip2 (Ac-YESTNPFTAK-NH2)]",Ka,[4],12800 M⁻¹
same,dH,[4],-42 kJ/mol
same,stoichiometry N,[4],1.02
same,Ka,[5],9390 M⁻¹
same,dH,[5],-45.1 kJ/mol
same,stoichiometry N,[5],1.03
same,Ka,EH domain of Reps1,2000 M⁻¹
same,Ka,[7],7810 M⁻¹
same,dH,[7],-47.2 kJ/mol
same,stoichiometry N,[7],1.04
same,Ka,[8],6640 M⁻¹ and 7030 M⁻¹
same,dH,[8],-49.9 kJ/mol and -49.5 kJ/mol
same,stoichiometry N,[8],1.03 and 1.01
same,Ka,[9],6460 M⁻¹
same,dH,[9],-49.5 kJ/mol
same,stoichiometry N,[9],0.96
same,Ka,[10],4700 M⁻¹
same,dH,[10],-55.7 kJ/mol
same,stoichiometry N,[10],0.99
same,Ka,[12],17800 M⁻¹
same,dH,[12],-38.8 kJ/mol
same,stoichiometry N,[12],0.97
same,Ka,[14],6910 M⁻¹
same,dH,[14],-50 kJ/mol
same,stoichiometry N,[14],1.02
same,Ka,[15],7490 M⁻¹
same,dH,[15],-49.2 kJ/mol
same,stoichiometry N,[15],0.99
